# From PubChem BioAssay
# This is a sample that favours compounds with a hit; in the whole collection about 1.8% have one here.
# M4 antag – CHRM4 antagonism in calcium assay. inhibition, % at 3 µM. CHO-hM4 cells, ACh EC80, Fluo-8 calcium fluorescence. P08173. hit rate 0.73% among 360,000. AID 624125;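 active = inhibition above its plate's cutoff, the mean inhibition of sample wells plus 3 SD, cut at about 27% in these data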;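 also: 0% = acetylcholine EC80 with DMSO and 100% = DMSO without agonist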
# M5 PAM – potentiates acetylcholine response at human M5 receptor; P08912; CHO-K1 hM5, Fluo-8 calcium, ACh EC20 PAM; 0% = ACh EC20, 100% = ACh EC100; activation, % at 3 µM; hit rate 0.3% among 360,000; AID 624038;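 active = activation above the run cutoff, the mean activation of all test compounds plus 3 SD, cut at about 18% in these data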
# Target sequence (P08912 whole entry, looked up): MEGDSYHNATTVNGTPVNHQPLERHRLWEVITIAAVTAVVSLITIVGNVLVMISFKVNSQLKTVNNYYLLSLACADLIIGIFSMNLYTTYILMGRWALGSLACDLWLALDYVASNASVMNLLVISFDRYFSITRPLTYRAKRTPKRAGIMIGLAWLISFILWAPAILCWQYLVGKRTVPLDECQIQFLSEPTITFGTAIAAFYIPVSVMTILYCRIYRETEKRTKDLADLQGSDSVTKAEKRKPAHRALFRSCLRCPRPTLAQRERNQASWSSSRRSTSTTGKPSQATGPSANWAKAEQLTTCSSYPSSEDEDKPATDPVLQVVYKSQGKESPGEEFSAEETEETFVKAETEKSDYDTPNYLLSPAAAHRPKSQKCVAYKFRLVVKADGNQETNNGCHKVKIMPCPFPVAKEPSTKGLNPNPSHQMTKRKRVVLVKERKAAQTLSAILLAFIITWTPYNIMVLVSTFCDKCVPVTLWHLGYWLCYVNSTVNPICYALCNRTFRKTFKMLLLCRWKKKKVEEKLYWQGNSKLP
#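 System – CHO-K1 hM5 cells · Compound – 3 µM, single dose · Incubation – compound preincubation 140 s before EC20 acetylcholine addition · Technique – Fluo-8 calcium fluorescence · Measure – Max/basal fluorescence ratio as % of EC20–EC100 ACh window · Benchmarks – low control EC20 acetylcholine (0%), high control EC100 acetylcholine (100%) · Replication – singlicate, one well per test compound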
# M5 ag – CHRM5 agonism in calcium assay | CHO-K1 hM5 cells, Fluo-8 calcium fluorescence; 0% DMSO wells, 100% maximal acetylcholine response | activation, % at 3 µM | hit rate 0.19% among 360,000 | AID 624037;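 active = activation above the run's mean over test compounds plus 3 SD, cut at about 23% in these data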;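 also: signal is peak over basal fluorescence ratio across the kinetic read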
# M5 antag – antagonists of human muscarinic M5 receptor (CHRM5); inhibition, % at 3 µM; hit rate 0.59% among 360,000; P08912; CHO-hM5 cells, Fluo-8 calcium fluorescence, ACh EC80;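 active = inhibition above a per-plate cutoff, the mean of that plate's test compounds plus 3 SD, cut at about 27% in these data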;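 also: 0% = acetylcholine EC80 with DMSO and 100% = DMSO without agonist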
# M4 ag – CHRM4 agonism in calcium assay. P08173. CHO-K1 hM4/Gqi5, Fluo-8 calcium fluorescence; vehicle 0%, full acetylcholine response 100%. activation, % at 3 µM. hit rate 0.14% among 360,000;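 active = activation above the run mean over all test wells plus 3 SD, cut at about 32% in these data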;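 also: peak over basal fluorescence ratio per well then scaled between controls; 0% = DMSO wells and 100% = acetylcholine at EC100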
# M4 PAM – potentiates acetylcholine response at human M4 receptor; CHO-K1 hM4/Gqi5, Fluo-8 calcium fluorescence, ACh EC20; 0% = ACh EC20, 100% = maximal ACh; activation, % at 3 µM; hit rate 0.4% among 360,000;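 active = activation above its plate's cutoff, the mean activation of sample wells plus 3 SD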
# The depositor's hits bear a star; ! = not active in a repeat.
SMILES,M4 antag,M5 PAM,M5 ag,M5 antag,M4 ag,M4 PAM
CCN(CC)c1ccc(C=C2SC(=S)NC2=O)cc1,10,-37,72*,35*,21,-12
CCn1c(-c2cc(-c3ccc(C)cc3)nc3ccccc23)n[nH]c1=S,-1,-32,-12,98*,0,4
OC(COC(c1ccccc1)c1ccccc1)CN1CCCCC1 (stereo unspecified),2,-9,-11,3,2,-4
Cc1cc2c(c(C#N)c1C)NC=NC2C (stereo unspecified),-12,-1,-1,0,0,4
CC1(C(=O)NS(=O)(=O)c2ccccc2)CCN1C(=O)CC1CC1 (stereo unspecified),1,-2,0,4,1,-1
Cc1cccnc1C(NC(=O)C1CCN(Cc2ccccc2)CC1)c1ccc(F)cc1 (stereo unspecified),-1,-16,-3,2,2,1
COc1ccc(CNC(=O)Nc2nc(C(N)CCc3ccccc3)cs2)cc1 (stereo unspecified),1,-2,0,5,12,0
Cc1ccc(CS(=O)(=O)CCC(=O)NCCC(C)C)cc1,-4,3,-4,4,1,34*
Cc1cnc(NC(=O)CSc2ncc(-c3ccccc3)n2Cc2ccco2)s1,-4,-28,26*,8,10,0
Cn1c(SCc2ccccc2)nc2ccsc2c1=O,14,-21,3,30*,15,-15
COC(=O)c1cc(Oc2ccc(C(=O)OC)cc2N)cc(C(=O)OC)c1,-2,-14,0,-9,1,20*
FC(F)(F)c1cccc(NC(=S)NCC2COc3ccccc3O2)c1 (stereo unspecified),8,-19,6,32*,11,-13
Cc1cccc(C)c1NC(=O)c1cccc(N2C(=O)C3CCC(C)CC3C2=O)c1 (stereo unspecified),-21,-3,1,1,11,0
COCc1nnc(NC(=O)CS(=O)(=O)c2ccc(C)cc2)s1,-8,2,-1,4,2,6
O=C(NC1=NCCS1)c1cccc(OC(F)F)c1,1,-7,0,12,1,3
COc1ccc(N(CC(=O)N/N=C/c2ccc(C(=O)O)cc2)S(=O)(=O)c2ccc(NC(C)=O)cc2)cc1,-8,-2,-2,8,0,22*
COC(=O)c1ccccc1N=C(SC)N(C)C,-2,8,1,-5,0,5
Cc1cccc(NC(=O)CNC(=O)[C@H]2O[C@@H](n3cnc4c(N)ncnc43)[C@H](O)[C@@H]2O)c1C,6,5,2,12,1,-3
O=C(CCn1cnc(-c2ccccc2)c1-c1ccccc1)N/N=C/c1ccc(O)cc1,-5,-4,-2,5,0,-1
CC(CCCN(C)C)C(Cc1ccccc1)c1ccccc1 (stereo unspecified),29*,-35,-18,31*,10,-17
Fc1ccccc1-c1cc2ncccc2cn1,5,1,-2,12,0,5
CCN(CC(=O)Nc1c(F)cccc1F)C(=O)c1ccc2c(c1)OCCO2,-21,2,1,1,2,37*
COc1ccc(CCNc2nc(-c3cccnc3)nc3ccccc23)cc1OC,28*,-15,0,39*,15,-19
O=c1c(/C=N\NS(=O)(=O)c2ccccc2)coc2ccc(Cl)cc12,0,-11,-5,35*,11,-7
O=C(NCc1ccccc1)c1ccc(CN2CCC(Cc3ccccc3)CC2)cc1,19,-16,-6,23,4,-17
SMILES,M4 antag,M5 PAM,M5 ag,M5 antag,M4 ag,M4 PAM
Cc1c(Cl)cccc1NC(=S)N1CCCCCC1,-3,12,-2,-3,0,5
CCCCn1c(N)c(N(CC(C)C)C(=O)c2cc(-c3ccco3)nc3ccccc23)c(=O)[nH]c1=O,5,5,-3,0,0,-5
O=C1CCCCN1CCCC(=O)N1CCCC(Nc2ccccc2)C1 (stereo unspecified),3,27*,8,3,1,5
CCN(C(=O)COC(=O)c1ccc(=O)n(Cc2ccccc2)n1)C1CCS(=O)(=O)C1 (stereo unspecified),-19,4,2,-2,1,13
O=C(Nc1ccc(Cl)c(Cl)c1)c1ccccc1,6,-1,-2,5,3,-6
CC(C)NC(=O)/C(=C/c1cn(-c2ccccc2)nc1-c1cccc([N+](=O)[O-])c1)NC(=O)c1ccccc1,32*,-11,3,10,11,-2
CC(=O)Nc1c(I)c(NC(C)=O)c(I)c(C(=O)O)c1I,-2,3,63*!,-8,0,-5
O=C(/C(N=Nc1cccc([N+](=O)[O-])c1)=C(/O)c1ccc(Br)cc1)C(F)(F)F,37*,-20,4,24,17,-16
Cc1ccc(S(=O)(=O)N(C)C)cc1NC(=O)c1cc(-c2ccncc2)nc2ccccc12,-12,-24,3,9,16,-7
COc1cc2c(c(OC)c1OC)CC(=O)N(C)CC2,33*,-9,-7,-3,1,-31
CC(C)(C#CCN1CCCCC1)OCCOC(c1ccccc1)c1ccccc1,97*,-19,-8,30*,-4,-42
CC1(c2ccc(OC(F)F)cc2)NC(=O)N(CC(=O)Nc2ccc3c(c2)OCO3)C1=O (stereo unspecified),8,1,41*,17,32*,3
CCN(CC)CC#CC(OC)(c1ccccc1)c1ccccc1,57*,-16,-12,96*,-2,-27
CC(=O)OCC(=O)N1N=C(c2ccc3ccccc3c2)CC1c1ccccc1 (stereo unspecified),-5,3,2,-10,2,3
CN1C(=O)S/C(=C\c2ccc(-n3cncn3)cc2)C1=O,-5,21*,4,-13,2,4
Cn1c(=O)n(-c2cccc(Cl)c2)c(=O)n1C,40*,0,1,3,1,21
CCOC(=O)c1sc(=NC(=O)c2ccc(S(=O)(=O)N(C)c3ccccc3)cc2)n(C)c1C,-1,5,-1,-6,2,27*
CC1=C(C(=O)N2CCOCC2)CC(CC(=O)NCc2cccc3ccccc23)C(=O)N1Cc1ccc(C(C)(C)C)cc1 (stereo unspecified),3,-4,4,10,11,-10
CSc1ccc(CN2CCC(Cc3ccccc3)CC2)cc1,28*,-15,-25,1,1,-18
O=C(NCc1ccccc1)NC(=O)c1ccc(Cl)cc1,-7,19*,0,-8,0,1
